For nine molecules, Activity and IC50 results are on record in ChEMBL document CHEMBL4118057, “Cytotoxic Bagremycins from Mangrove-Derived Streptomyces sp. Q22” (J Nat Prod, 2017).

In one experiment the test system is Staphylococcus aureus. The experiment is described as follows: Antimicrobial activity against methicillin-resistant Staphylococcus aureus ATCC 43300 after 12 hrs by micro broth dilution method. In kind it is functional, organism-based. In short, it runs like this:
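Test compounds serially diluted in 50% DMSO in broth microdilution plates. Each well received 2 μL of a 10^8 cf/mL culture, then incubated at 37 °C for 12 h overnight and read by eye. Clear wells and the next dilutions were plated on nutrient agar for 12 h at 37 °C. MIC was taken as the growth-inhibiting dilution. Gentamicin served as positive control.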
Background: In broth dilution the organism is exposed to a series of concentrations in liquid medium.

The test system of the next experiment is Escherichia coli. Nature of the experiment: Antimicrobial activity against Escherichia coli ATCC 25922 after 12 hrs by micro broth dilution method. Format: functional, organism-based. In a few lines:
(§1)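 Micro broth dilution: compound stock serially diluted with 50% DMSO (final volume 200 μL), inoculated with 2 μL of 10^8 cf/mL culture, incubated 37 °C for 12 h. Clear wells and the next dilutions plated on nutrient agar, incubated 37 °C for 12 h. MIC taken as the dilution that inhibited growth.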

A further experiment concerns Candida albicans. Nature of the experiment: Antimicrobial activity against Candida albicans after 12 hrs by micro broth dilution method. In kind it is functional, organism-based. In short, it runs like this: as §1
Experiment [1] relates to U-87 MG. The experiment is described as follows: Cytotoxicity against human U87MG cells after 72 hrs by sulforhodamine B assay. In kind it is functional, cell-based, U-87MG ATCC. In short, it runs like this:
(§2)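 SRB assay. C6 and U251 in DMEM with 10% FBS, SHG44 in RPMI-1640, all at 37 °C, 5% CO2. Cells adhered 24 h, then were exposed to a range of concentrations for 72 h. Fixed in cold 50% TCA at 4 °C for 1 h, stained with 0.4% SRB for 10 min, rinsed with 1% acetic acid. Dye dissolved in 10 mM Tris, OD read at 515 nm. Viability taken as treated/control OD; IC50 by logistic fit; n = 5.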
A general note: In SRB staining, fixed cells bind dye roughly in proportion to their protein.

Another experiment concerns U-251. The experiment is described as follows: Cytotoxicity against human U251 cells after 72 hrs by sulforhodamine B assay. In kind it is functional, cell-based. Particulars: U-251, 72 h. In a few lines:
as §2

The nature of experiment [2]: Cytotoxicity against human SHG44 cells after 72 hrs by sulforhodamine B assay. Particulars: SHG-44, 72 h. In kind it is functional, cell-based. In short, it runs like this:
as §2

A further experiment deals with C6. Nature of the experiment: Cytotoxicity against rat C6 cells after 72 hrs by sulforhodamine B assay. In kind it is functional, cell-based. Particulars: C6, 72 h. In a few lines:
as §2

The subject of experiment [3] is U-87 MG. The experiment is described as follows: Induction of apoptosis in human U87MG cells assessed as increase in total apoptotic cells at 10 uM after 24 hrs by annexin-V-FITC/propidium iodide staining based flow cytometric method relative to control. In kind it is functional, U-87MG ATCC. In short, it runs like this: (§3)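 U87MG cells were exposed for 24, 48 or 72 h, and 1 × 10^6 cells were harvested and washed in cold PBS. They were stained in binding buffer with annexin V-FITC and PI for 15 min at room temperature. Flow cytometry used 488 nm excitation with emission at 530/575 nm. Early plus late apoptotic cells were summed, and the untreated control was subtracted.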

For experiment [4], the system named is U-87 MG. Nature of the experiment: Induction of apoptosis in human U87MG cells assessed as increase in total apoptotic cells at 10 uM after 48 hrs by annexin-V-FITC/propidium iodide staining based flow cytometric method relative to control. Format: functional, U-87MG ATCC. In a few lines: as §3
On the technique in general: Flow cytometry measures light scatter and fluorescence of single cells or particles in a stream.

In experiment [5] the test system is U-87 MG. The experiment is described as follows: Induction of apoptosis in human U87MG cells assessed as increase in total apoptotic cells at 10 uM after 72 hrs by annexin-V-FITC/propidium iodide staining based flow cytometric method relative to control. Format: functional, U-87MG ATCC. In short, it runs like this:
as §3

Experiment [6] deals with U-87 MG. Nature of the experiment: Cell cycle arrest in human U87MG cells assessed as increase in accumulation at G0/G1 phase at 0.8 uM after 12 hrs by propidium iodide staining based flow cytometric method relative to control. Format: functional, U-87MG ATCC.
Experiment [7] deals with U-87 MG. The experiment is described as follows: Cell cycle arrest in human U87MG cells assessed as accumulation at S phase at 0.8 uM after 12 hrs by propidium iodide staining based flow cytometric method (reference value: 32.49%). In kind it is functional, U-87MG ATCC.
Experiment [8] relates to U-87 MG. Nature of the experiment: Cell cycle arrest in human U87MG cells assessed as accumulation at G2/M phase at 0.8 uM after 12 hrs by propidium iodide staining based flow cytometric method (reference value: 9.37%). In kind it is functional, U-87MG ATCC.
The test system of experiment [9] is U-87 MG. Nature of the experiment: Induction of apoptosis in human U87MG cells assessed as increase in total apoptotic cells at 2.2 uM after 24 hrs by annexin-V-FITC/propidium iodide staining based flow cytometric method relative to control. In kind it is functional, U-87MG ATCC. In a few lines:
as §3

The subject of experiment [10] is U-87 MG. Nature of the experiment: Induction of apoptosis in human U87MG cells assessed as increase in total apoptotic cells at 2.2 uM after 48 hrs by annexin-V-FITC/propidium iodide staining based flow cytometric method relative to control. Format: functional, U-87MG ATCC. In short, it runs like this: as §3
Experiment [11] has as its system U-87 MG. The experiment is described as follows: Induction of apoptosis in human U87MG cells assessed as increase in total apoptotic cells at 2.2 uM after 72 hrs by annexin-V-FITC/propidium iodide staining based flow cytometric method relative to control. In kind it is functional, U-87MG ATCC. In a few lines:
as §3

Experiment [12] relates to U-87 MG. The experiment is described as follows: Induction of apoptosis in human U87MG cells assessed as increase in total apoptotic cells at 4.4 uM after 24 hrs by annexin-V-FITC/propidium iodide staining based flow cytometric method relative to control. In kind it is functional, U-87MG ATCC. In a few lines: as §3
Experiment [13] relates to U-87 MG. The experiment is described as follows: Induction of apoptosis in human U87MG cells assessed as increase in total apoptotic cells at 4.4 uM after 48 hrs by annexin-V-FITC/propidium iodide staining based flow cytometric method relative to control. In kind it is functional, U-87MG ATCC. In short, it runs like this: as §3
For experiment [14], the system named is U-87 MG. The experiment is described as follows: Induction of apoptosis in human U87MG cells assessed as increase in total apoptotic cells at 4.4 uM after 72 hrs by annexin-V-FITC/propidium iodide staining based flow cytometric method relative to control. Format: functional, U-87MG ATCC. In short, it runs like this:
as §3

Experiment [15] relates to U-87 MG. Nature of the experiment: Cell cycle arrest in human U87MG cells assessed as increase in accumulation at G0/G1 phase at 2.2 uM after 12 hrs by propidium iodide staining based flow cytometric method relative to control. Format: functional, U-87MG ATCC.
The subject of experiment [16] is U-87 MG. The experiment is described as follows: Cell cycle arrest in human U87MG cells assessed as increase in accumulation at G0/G1 phase at 4.4 uM after 12 hrs by propidium iodide staining based flow cytometric method relative to control. In kind it is functional, U-87MG ATCC.
Experiment [17] concerns U-87 MG. The experiment is described as follows: Cell cycle arrest in human U87MG cells assessed as increase in accumulation at G0/G1 phase at 8.8 uM after 12 hrs by propidium iodide staining based flow cytometric method relative to control. In kind it is functional, U-87MG ATCC.
The test system of experiment [18] is U-87 MG. The experiment is described as follows: Cell cycle arrest in human U87MG cells assessed as accumulation at S phase at 2.2 uM after 12 hrs by propidium iodide staining based flow cytometric method (reference value: 32.49%). In kind it is functional, U-87MG ATCC.
In experiment [19] the test system is U-87 MG. The experiment is described as follows: Cell cycle arrest in human U87MG cells assessed as accumulation at S phase at 4.4 uM after 12 hrs by propidium iodide staining based flow cytometric method (reference value: 32.49%). In kind it is functional, U-87MG ATCC.
In experiment [20] the test system is U-87 MG. Nature of the experiment: Cell cycle arrest in human U87MG cells assessed as accumulation at S phase at 8.8 uM after 12 hrs by propidium iodide staining based flow cytometric method (reference value: 32.49%). In kind it is functional, U-87MG ATCC.
The subject of experiment [21] is U-87 MG. Nature of the experiment: Cell cycle arrest in human U87MG cells assessed as accumulation at G2/M phase at 2.2 uM after 12 hrs by propidium iodide staining based flow cytometric method (reference value: 9.37%). In kind it is functional, U-87MG ATCC.
In experiment [22] the test system is U-87 MG. Nature of the experiment: Cell cycle arrest in human U87MG cells assessed as accumulation at G2/M phase at 4.4 uM after 12 hrs by propidium iodide staining based flow cytometric method (reference value: 9.37%). Format: functional, U-87MG ATCC.
In experiment [23] the test system is U-87 MG. The experiment is described as follows: Cell cycle arrest in human U87MG cells assessed as accumulation at G2/M phase at 8.8 uM after 12 hrs by propidium iodide staining based flow cytometric method (reference value: 9.37%). In kind it is functional, U-87MG ATCC.

Calls of active or inactive are those of the source. The rule behind the calls is not given here.

As for `O=C1Oc2ccc(cc2)[C@H](O)CNc2cc1ccc2O`, the result in the experiment with Staphylococcus aureus, in the experiment with Escherichia coli and in the experiment on Candida albicans was inactive.
Regarding `C=Cc1ccc(O)cc1`, the outcome in the experiment on Staphylococcus aureus, in the experiment with Escherichia coli and with Candida albicans was inactive.
Consider `COc1cccc2c1C(=O)c1c(O)c3c(c(O)c1C2=O)C[C@@](O)(C(=O)CO)C[C@@H]3O[C@H]1C[C@H](N)[C@H](O)[C@H](C)O1` [DOXORUBICIN], for which the IC50 (in general, the concentration needed to halve the response being measured) with U-87 MG [1] was determined as 0.4 µM; in the experiment on U-251 it was 3.3 µM; in experiment [2] it was 1.9 µM; in the experiment with C6 it was 0.5 µM. Also, the Activity in the experiment on U-87 MG [3] stood at 3.17%; in the experiment on U-87 MG [4], 10.42%; in the experiment on U-87 MG [5], 26.87%; with U-87 MG [6], 24.74%; in the experiment on U-87 MG [7] it was 10.84%; with U-87 MG [8], 6.28%.
Regarding `C=Cc1ccc(O[C@H]2O[C@H](CO)[C@H](O)[C@H](O)[C@H]2O)cc1`, the outcome with Staphylococcus aureus, with Escherichia coli and in the experiment on Candida albicans was inactive.
On to `C=Cc1ccc(OC(=O)c2ccc(O)c(N)c2SC[C@@H](NC(C)=O)C(=O)O)cc1`, for which the IC50 in the experiment with U-87 MG [1] is 2.2 µM; in the experiment with U-251 it was 4.3 µM; in experiment [2], 2.4 µM; with C6, 6.4 µM. Moreover, the Activity in the experiment on U-87 MG [9] worked out at 0.96%; in the experiment on U-87 MG [10], 20.59%; in the experiment on U-87 MG [11] it was 58.32%; with U-87 MG [12] it was 3.36%; in the experiment with U-87 MG [13] it was 61.16%; in the experiment with U-87 MG [14] it was 93%. Also, the Activity with U-87 MG [15] is recorded as 5.71%; with U-87 MG [16], 16.18%; in the experiment with U-87 MG [17], 20.56%; in the experiment on U-87 MG [18], 27.23%; in the experiment with U-87 MG [19], 16.76%; in the experiment on U-87 MG [20], 13.77%. The Activity in the experiment with U-87 MG [21] is on record as 8.92%; with U-87 MG [22], 8.92%; with U-87 MG [23] it was 7.53%. Besides, the result with Staphylococcus aureus, with Escherichia coli and with Candida albicans was inactive.
In the case of `C=Cc1ccc(OC(=O)c2ccc(O)cc2)cc1`, the outcome in the experiment with Staphylococcus aureus, in the experiment on Escherichia coli and in the experiment on Candida albicans was inactive.
Consider `C=Cc1ccc(OC(=O)c2ccc(O)c(N)c2S)cc1`, for which the outcome in the experiment with Staphylococcus aureus, with Escherichia coli and in the experiment on Candida albicans was inactive.
As for `C=Cc1ccc(OC(=O)c2ccc(O)c(N)c2)cc1`, the outcome with Staphylococcus aureus, in the experiment with Escherichia coli and in the experiment on Candida albicans was inactive.
With `C=Cc1ccc(OC(=O)c2ccc(O)c(NC(C)=O)c2)cc1`, the concentration for half-maximal inhibition (IC50) with U-87 MG [1] was 10.2 µM; in the experiment on U-251, 9.7 µM; in experiment [2] it was 7.3 µM; with C6, 13.3 µM. In addition, the result in the experiment on Staphylococcus aureus, in the experiment on Escherichia coli and in the experiment on Candida albicans was inactive.
